Results taken from the RNAGym collection of RNA variant scans (doi:10.1126/science.aae0568).
Fewer inactive variants are shown than the library holds.

B1: tRNA (parent)
chain: GUUCCGUUGGCGUAAUGGUAACGCGUCUCCCUCCUAAGGAGAAGACUGCGGGUUCGAGUCCCGUACGGAACG

Variants of: B1
Assay: yeast fitness relative to wild type (ratio to wild type); higher = fitter; tRNA-Arg(CCU), competitive growth, 37 C, YPD
Method in brief: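 Changes in genotype frequencies gave Darwinian fitness relative to wild type. Frequencies were read by 100-nucleotide paired-end sequencing of gene amplicons before and after pooled Saccharomyces cerevisiae strains, carrying tRNA-Arg(CCU) gene variants at the native locus, were competed in YPD at 37°C for 24 hours in six replicates. A genotype was kept only with ≥ 100 starting reads, and estimates < 0.5 were set to 0.5.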

Row | Variant | yeast fitness
1 | A65G C66G | 0.897
2 | C66U G67C | 0.934
3 | G67C A69U | 0.896
4 | A65U A70C | 0.823
5 | G68C A69U | 0.711
6 | G68C A69G | 0.945
7 | G68C A69C | 0.786
8 | A65U G68U | 0.99
9 | A65U G68C | 0.625
10 | G67U A69C | 0.795
11 | U64C G68U | 1.01
12 | C66G A70U | 0.724
13 | C66U A70G | 0.973
14 | A69G A70U | 0.99
15 | A65G G67A | 1.03
16 | C66A A70U | 0.603
17 | G68C A70C | 0.837
18 | A65C A69G A70U | 0.519
19 | A65U A69U | 0.967
20 | A65U A69C | 0.845
21 | U64G C66U | 0.669
22 | C66A G67A | 0.557
23 | U64G A65U | 0.648
24 | A70U | 1.02

Row | Variant | yeast fitness
25 | A70G | 0.999
26 | A70C | 1.04
27 | A65C G67A | 0.692
28 | U64G A69G | 0.789
29 | U64G A69C | 0.616
30 | U64A G67A | 0.84
31 | U64C A69C A70U | 0.757
32 | U64C A65G | 0.86
33 | U64C A65U | 0.928
34 | C66G G68C | 0.634
35 | C66G A69C | 0.782
36 | C66G A69U | 0.746
37 | U64C C66A | 0.832
38 | U64G A70C | 0.755
39 | A69C A70C | 0.982
40 | A69C A70U | 1.05
41 | A69C A70G | 1.02
42 | G67A A70C | 0.901
43 | G68A A69U | 0.791
44 | G68A A69G | 0.827
45 | G67A G68A | 0.85
46 | G68U | 1.02
47 | G68C | 0.968
48 | G68A | 0.963

Row | Variant | yeast fitness
49 | U64C G67A | 0.802
50 | U64C G67C | 0.938
51 | G68U A69G | 0.998
52 | G67U A70U | 0.933
53 | C66A G68C | 0.678
54 | A65C A69G | 0.939
55 | A65C A69U | 0.921
56 | A65C A69C | 0.727
57 | G67A A69G | 0.974
58 | A65G C66G A70G | ≤ 0.5
59 | A65C A70G | 1.06
60 | A65C A70U | 1.06
61 | A65G A70C | 0.889
62 | A69U A70C | 1.04
63 | U64G G68A | 0.678
64 | C66A A69U | 0.693
65 | A65G G68C | 0.859
66 | G67C A70U | 0.904
67 | C66U A69U | 0.831
68 | C66U A69C | 0.743
69 | G68A A70U | 1.21
70 | G68A A70C | 0.861
71 | C66U G68A | 0.871
72 | A65U G67A | 0.839
